Rows were chosen to be rich in hits. Some 3.5% of all compounds tested hit in one or more screens of this group.
MrgX1 agonist = agonists of human MrgX1 receptor | Q96LB2 | MrgX1-HEK293 cells, Fluo-4 calcium fluorescence, agonist mode; active compounds read high | B-score at 10 µM | 310,000 compounds, 0.44% hits;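 active = calcium response B-score plate-corrected fluorescence ratio at least 3 library SD, with starting fluorescence B-score inside 5 SD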
Target sequence (Q96LB2 whole entry, looked up): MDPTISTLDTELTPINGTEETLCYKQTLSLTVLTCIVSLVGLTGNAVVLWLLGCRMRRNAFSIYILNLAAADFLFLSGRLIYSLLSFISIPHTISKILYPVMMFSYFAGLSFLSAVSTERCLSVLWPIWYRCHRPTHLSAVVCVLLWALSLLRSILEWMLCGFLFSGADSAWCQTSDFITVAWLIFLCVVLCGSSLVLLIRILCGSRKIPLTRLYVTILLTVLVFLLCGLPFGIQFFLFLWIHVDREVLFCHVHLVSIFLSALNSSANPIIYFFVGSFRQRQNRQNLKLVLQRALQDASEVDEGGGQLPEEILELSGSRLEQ
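System: HEK293 cells stably expressing human MrgX1 receptor; Dosing: test compound in the initial addition of three; Schedule: overnight plating, then 30 min 37 °C plus 30 min room-temperature dye loading; Detection: kinetic calcium dye fluorescence, Fluo-4 NW; Controls: per-plate positive and negative controls for Z′ factor.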
MrgX1 antag = blocks BAM8-22 activation of human MrgX1 receptor. B-score at 10 µM. AID 588676. Q96LB2. 310,000 compounds, 1.3% hits. MRGX1-HEK293 calcium flux, Fluo-4, BAM8-22 antagonism; active compounds read low;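 active = calcium-response B-score plate-corrected more than 3 library SD below zero, starting fluorescence within 5 deviations, no agonist response on first addition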;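 also: peak minus trough fluorescence over baseline after final BAM8-22 challenge near maximal dose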
RGS4 inh = human RGS4 inhibition | P49798 | HEK293 M3R/RGS4 inducible, Fluo-4 calcium flux; active compounds read high; triggered by carbachol at its EC20 | B-score at 10 µM | 310,000 compounds, 0.45% hits;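 active = B-score, a plate-corrected calcium signal, over three deviations above library mean, with baseline fluorescence within five deviations of library mean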;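 also: RGS4 expression induced by doxycycline in cells with stable M3 receptor; B-score is computed from the integrated fluorescence ratio over baseline after carbachol; higher B-score means a larger calcium signal and so more RGS4 inhibition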
MrgX1 PAM = allosterically activates human MrgX1 receptor signaling; Q96LB2; MrgX1-HEK293, Fluo-4 calcium flux, FDSS; active compounds read high; B-score at 10 µM; 310,000 compounds, 0.63% hits; AID 588675;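 active = plate-corrected calcium response at least 3 library SD above typical, normal starting fluorescence, not activating the receptor alone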;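 also: compound read alongside a low EC10 to EC30 dose of BAM8-22 agonist; peak minus trough fluorescence over baseline measured at the second addition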
RGS4 act = potentiators or activators of RGS4; AID 463111; B-score at 10 µM; HEK293 M3R/inducible RGS4, carbachol calcium flux Fluo4; active compounds read low; 310,000 compounds, 0.92% hits;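 active = B-score of the integrated calcium signal more than 4 SD below the library mean, with starting fluorescence not abnormally high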;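 also: negative B-score means reduced calcium response which marks RGS4 activation or potentiation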
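Material: M3R-expressing HEK293 line, RGS4 induced by doxycycline | Schedule: Overnight RGS4 induction, 30 min dye load 37 °C, 20 min compound RT | Measured by: Fluo4 fluorescence kinetic imaging of calcium | Read-out: Integrated calcium ratio converted to B score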
RGS4 activ val = confirmation of RGS4 activators; 1,100 compounds, 89% hits; shares compounds with RGS4 act; inhibition, % at 10 µM; HEK293 M3R/RGS4 inducible, carbachol calcium flux Fluo4;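 active = inhibition above 3 SD of the buffer control wells, cut at about 41% in these data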;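 also: signal is the integrated peak-minus-minimum Fluo4 fluorescence over baseline ratio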
RGS4 act ctr = counter-screen for RGS4 activators: effect in non-induced cells; inhibition, % at 10 µM; AID 602283; HEK293 M3R non-induced RGS4, Fluo4 calcium flux; after carbachol challenge at its EC90; 1,100 compounds, 82% hits; shares compounds with RGS4 act;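 active = inhibition exceeding 3 SD of buffer-only control wells, cut at about 26% in these data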;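 also: percent drop in integrated peak-minus-baseline over baseline Fluo4 ratio after carbachol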
* = called active by the depositor; i = inactive; . = not tested or not shown.

SMILES	MrgX1 agonist	MrgX1 antag	RGS4 inh	MrgX1 PAM	RGS4 act	RGS4 activ val	RGS4 act ctr
O=C(Nc1ccc2c(c1)OCO2)[C@@H]1CCCN1S(=O)(=O)c1cccc2cccnc12	i	i	.	i	.	.	.
c1ccc(Oc2cccc(OCCCCN3CCCC3)c2)cc1	i	i	i	i	-11*	94*	88*
O=C(CN(C1CCCCC1)S(=O)(=O)c1ccc(F)cc1)NC1CC1	i	i	i	i	i	.	.
CCc1nc(SCC(=O)N2CCCC2)c2c(=O)n(C)c(=O)n(C)c2n1	i	i	i	i	i	.	.
COc1ccc(-c2noc(CN3CCCCC3c3nccn3C)n2)cc1 (centres undefined)	i	i	i	i	-7.6*	66*	84*
COc1cccc(NC(=O)CN(C)C(=O)c2cc(-c3ccc(F)cc3)nc3ccccc23)c1	i	i	i	i	-7.6*	86*	64*
Cc1cc(Cl)c2oc(C(=O)NCCC3CCCCO3)c(C)c2c1 (centres undefined)	i	i	i	i	i	.	.
CCCCc1cc(O)c(CCCC)c(O)c1	i	-11*	i	i	-8*	92*	88*
Cc1c(C)n2c(SCC(=O)N3CCC(C)CC3)nnc2[nH]c1=O	i	i	i	i	i	.	.
CC(C)=CCc1c(O)ccc2c1OC(c1ccc(O)c(O)c1)CC2=O (centres undefined)	i	i	i	i	-8.7*	93*	78*
c1ccc(C(c2ccccc2)c2noc(CN3CCN(CC4CC4)CC3)n2)cc1	i	i	i	i	-8*	93*	78*
CCN(CC)c1ccc(-c2nc3cnccn3c2NC2CCCC2)cc1	i	i	i	i	-7.9*	54*	0
O=C(c1ccco1)N1CCN(c2nc(C3CC3)nc3sc4c(c23)CCCC4)CC1	i	i	i	i	-8.5*	87*	45*
COc1cc(CNCc2cccs2)ccc1OCC(=O)NC(C)(C)C	i	i	i	i	-8*	46*	84*
NC(=O)SCC(=O)Nc1ccc(Cl)c(Cl)c1	i	i	.	i	.	.	.
S=C(NCCc1c[nH]c2ccccc12)NC1CCCCC1	i	i	i	i	i	.	.
O=S(=O)(c1ccc(N2CC=C(c3ccccc3)CC2)nc1)N1CCCC1	i	i	i	i	-9.3*	54*	0
CN1CCN(C(=O)C2CCN(c3ncc(C(F)(F)F)cc3Cl)CC2)CC1	i	i	i	i	-12*	86*	41*
Cc1cccc(N2CCN(C(=O)CSc3nc4ccccc4nc3N3CC(C)OC(C)C3)CC2)c1C (centres undefined)	i	i	i	i	-8.1*	85*	84*
CNc1ccc(S(=O)(=O)NCC(=O)NCCCc2ccccc2)cc1[N+](=O)[O-]	i	i	i	i	i	.	.
CC(C)Cn1c2c(c(O)c(C(=O)Nc3nccs3)c1=O)CCCC2	i	i	i	i	-7.7*	74*	41*
CCCCNc1c2c3c(cccc3n(C)c1=O)C(=O)c1ccccc1-2	i	i	i	i	-12*	100*	97*
COc1ccccc1NC(=O)c1ccccc1Oc1ccccc1	i	-5.9*	i	i	-9.2*	86*	50*
Cc1nc2c([nH]c3ccccc32)c(=O)n1N	i	i	i	i	i	.	.
O=C(Nc1cccc(Cl)c1)Nc1ccc(Cl)cn1	i	i	i	i	i	.	.
CSc1nc(NCCCO)c2c3c(sc2n1)CN(C)CC3	i	i	i	i	-7.8*	0	0
